Screening data (PubChem BioAssay)
NPY-Y2 antag – NPY-Y2 (human) receptor antagonism; NPY-Y2 expressing cells, antagonist mode; inhibition, % at 2.7 µM; 140,000 compounds, 0.99% hits;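 further: 0% = vehicle with agonist challenge and 100% = reference antagonist with challenge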
Target sequence (P49146 whole entry, looked up): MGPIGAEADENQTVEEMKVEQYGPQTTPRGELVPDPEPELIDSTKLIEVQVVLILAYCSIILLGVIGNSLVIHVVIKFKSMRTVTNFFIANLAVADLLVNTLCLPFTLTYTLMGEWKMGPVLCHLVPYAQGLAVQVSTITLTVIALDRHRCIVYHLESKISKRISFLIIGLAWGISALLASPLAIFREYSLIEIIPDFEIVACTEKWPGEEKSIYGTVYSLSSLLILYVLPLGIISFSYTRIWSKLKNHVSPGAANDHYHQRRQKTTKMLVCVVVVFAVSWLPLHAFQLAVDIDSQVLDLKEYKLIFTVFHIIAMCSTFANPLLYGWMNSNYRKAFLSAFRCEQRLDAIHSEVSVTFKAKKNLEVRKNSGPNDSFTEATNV
TbHK1 inh – blocks Trypanosoma brucei hexokinase 1 activity. recombinant TbHK1, G6PDH-coupled NADH A340. AID 1430. inhibition, % at 10 µM. 220,000 compounds, 0.11% hits;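 active means inhibition of 50% or more in the single-dose primary screen; inactive means inhibition below 50%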
NPY-Y1 PAM-ag – potentiators or agonists of human neuropeptide Y receptor Y1 | P25929 | NPY-Y1 expressing cells, potentiator/agonist activation | activation, % at 3.6 µM | 220,000 compounds, 0.37% hits; in the data active means activation above about 33%, passing the limit was not always enough;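 further: cells stimulated with NPY at EC10 then isoproterenol at EC100; 0% = low agonist plus stimulus and 100% = saturating agonist plus stimulus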
Target sequence (P25929 whole entry, looked up): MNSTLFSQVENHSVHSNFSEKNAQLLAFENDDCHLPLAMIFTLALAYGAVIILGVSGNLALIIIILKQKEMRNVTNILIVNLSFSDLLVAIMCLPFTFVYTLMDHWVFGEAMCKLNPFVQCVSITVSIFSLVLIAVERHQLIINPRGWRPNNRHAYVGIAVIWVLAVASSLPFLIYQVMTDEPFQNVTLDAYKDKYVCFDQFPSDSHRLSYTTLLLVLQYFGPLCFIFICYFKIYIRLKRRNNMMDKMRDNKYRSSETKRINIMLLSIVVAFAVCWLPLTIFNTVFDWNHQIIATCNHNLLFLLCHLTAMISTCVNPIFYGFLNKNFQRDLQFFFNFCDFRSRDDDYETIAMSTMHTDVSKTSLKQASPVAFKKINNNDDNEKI
Calpain2 inh – inhibitors of pig calpain II. purified calpain II, fluorogenic peptide substrate, 30 min. inhibition, % at 16 µM. 220,000 compounds, 0.37% hits. AID 1236;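 active means inhibition above about 50%, limit read from the data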
NPY Y1 blocker – antagonists of human neuropeptide Y receptor Y1. inhibition, % at 3.6 µM. HEK293-CNG Y1 cells, membrane potential fluorescence; NPY at EC95, then isoproterenol. 200,000 compounds, 1% hits. P25929;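 active means inhibition above the campaign mean inhibition of all tested compounds plus 3 SD, cut at about 20% in these data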;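 further: 0% = DMSO wells given NPY plus isoproterenol and 100% = isoproterenol alone without NPY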
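Material: HEK293 Y1/CNG channel cell line; also added: NPY (25 nM), isoproterenol (1 µM), Ro 20-1724 (25 µM); doses: one concentration, 3.6 µM, in 0.4% DMSO; schedule: compound incubation 1 h at room temperature, readout 45 min post-stimulation; technique: membrane potential fluorescence; measure: fluorescence ratio normalized to % inhibition between controls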
NPY2 pot ag – potentiates or activates human NPY-Y2 receptor. P49146. cells expressing NPY-Y2, potentiator/agonist read-out. activation, % at 3.6 µM. 220,000 compounds, 0.45% hits; in the data active means activation above about 27%;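 further: cells stimulated with NPY near EC25 plus isoproterenol at EC100; 0% = vehicle plus submaximal agonist and 100% = vehicle plus saturating agonist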
NPY1 antag conf – confirmation of human neuropeptide Y receptor Y1 antagonists; shares compounds with NPY Y1 blocker; HEK293-CNG NPY-Y1, membrane potential fluorescence, cAMP; NPY challenge against isoproterenol-raised cAMP; inhibition, % at 3.6 µM; 1,200 compounds, 21% hits; in the data active means inhibition above about 20%;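 further: 0% = vehicle with agonist plus stimulus and 100% = stimulus alone without agonist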
NPY-Y2 antag ct – counter-screen for NPY-Y1 antagonists: human NPY-Y2 antagonism; shares compounds with NPY Y1 blocker; 1,200 compounds, 28% hits; inhibition, % at 3.6 µM; HEK293 NPY-Y2 CNG membrane potential fluorescence; cells given NPY, then isoproterenol;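 further: 0% = DMSO with agonist challenge and 100% = reference antagonist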
NPY-Y1 pot conf – confirmation of human NPY-Y1 receptor potentiators or agonists. 280 compounds, 20% hits. shares compounds with NPY-Y1 PAM-ag. cell-based NPY-Y1 potentiator/agonist assay. activation, % at 3.6 µM; in the data active means activation above about 45%;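 further: cells challenged with NPY at its EC10 plus isoproterenol stimulus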
NPY-Y2 counter – potentiates or activates NPY-Y2, counter-screen for NPY-Y1 hits | shares compounds with NPY-Y1 PAM-ag | HEK293-CNG cells, membrane-potential fluorescence (FLIPR), 1536-well | activation, % at 3.6 µM | 280 compounds, 20% hits | AID 1649; in the data active means activation above about 33%
NPY-Y1 ag – activates human NPY-Y1, counter-screen for NPY-Y1 potentiators; AID 1697; shares compounds with NPY-Y1 PAM-ag; HEK293 Y1-CNGC, membrane potential fluorescence, agonist mode; activation, % at 3.6 µM; 280 compounds, 50% hits;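 active means percent activation above the mean of DMSO-only control wells plus 3 SD of those wells, cut at about 18% in these data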;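 further: cells challenged with isoproterenol plus Ro 20-1724 with no NPY in test wells; Y1 agonism lowers isoproterenol-driven cAMP and reduces probe fluorescence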
NPY-Y2 ag – human NPY-Y2 agonism as NPY-Y1 counter-screen; shares compounds with NPY-Y1 PAM-ag; HEK293 Y2-CNGC, membrane potential fluorescence, agonist mode; activation, % at 3.6 µM; 280 compounds, 67% hits;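 active means activation above the solvent-only control wells' mean plus 3 SD, cut at about 11% in these data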;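 further: 0% = DMSO with isoproterenol and 100% = 40 nM NPY maximal response; agonism lowers cAMP so well fluorescence drops in active wells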
CNGC inh 2 – counter-screen for NPY-Y1 potentiators or agonists: CNG channel inhibitors; shares compounds with NPY-Y1 PAM-ag; HEK293-CNG parental, isoproterenol cAMP, membrane potential fluorescence; inhibition, % at 3.6 µM; 280 compounds, 42% hits;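 active means inhibition above the mean of stimulated solvent-only control wells plus 3 SD, cut at about 22% in these data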;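 further: 0% = isoproterenol-stimulated DMSO wells and 100% = unstimulated DMSO wells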
NPY-Y2 pot conf – human NPY-Y2 potentiation or agonism, confirmation; 450 compounds, 20% hits; shares compounds with NPY2 pot ag; cell-based NPY-Y2 potentiator/agonist assay; activation, % at 3.6 µM; AID 1539; in the data active means activation above about 33%
NPY-Y1 potentiator – potentiates or activates NPY-Y1, counter-screen for NPY-Y2 hits; activation, % at 3.6 µM; shares compounds with NPY2 pot ag; 450 compounds, 20% hits; Y1 HEK293-CNG cells, membrane potential fluorescence; in the data active means activation above about 45%;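 further: cells stimulated with submaximal NPY then isoproterenol with phosphodiesterase inhibitor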
NPY-Y1 ag 2 – human NPY-Y1 agonism as NPY-Y2 potentiator counter-screen; shares compounds with NPY2 pot ag; HEK293 Y1-CNGC, membrane potential fluorescence; activation, % at 3.6 µM; 450 compounds, 37% hits;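 active means activation above the mean of DMSO-only control wells plus 3 SD, cut at about 18% in these data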;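 further: cells stimulated with 1 µM isoproterenol plus the PDE inhibitor Ro 20-1724; 0% = isoproterenol with DMSO and no NPY and 100% = 40 nM NPY; Y1 agonists lower the membrane potential dye signal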
CNGC inhibitor – counter-screen for NPY-Y2 potentiators: inhibitors of CNG channel activity | shares compounds with NPY2 pot ag | HEK293-CNG parental, isoproterenol cAMP, membrane potential fluorescence | inhibition, % at 3.6 µM | 450 compounds, 32% hits | AID 1703;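 active means inhibition above the control-well mean plus 3 SD of those wells, cut at about 22% in these data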;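 further: 0% = DMSO with isoproterenol and 100% = DMSO without isoproterenol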
NPY-Y2 ag 2 – activates human NPY-Y2 receptor in potentiator counter-screen; shares compounds with NPY2 pot ag; HEK293 Y2/CNGC cells, membrane potential fluorescence, agonist mode; activation, % at 3.6 µM; 450 compounds, 56% hits; AID 1710;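 active means activation above the mean of solvent-only control wells plus 3 SD, cut at about 10% in these data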;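 further: cells stimulated by isoproterenol with no NPY added so direct agonism is tested; 0% = DMSO with isoproterenol alone and 100% = NPY at EC100 plus isoproterenol; agonism lowers probe fluorescence through less cAMP and CNG channel opening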
G6PDH counter – Leuconostoc glucose-6-phosphate dehydrogenase inhibition, counter-screen | purified G6PDH, NADH absorbance, 1 h | inhibition, % at 10 µM | AID 2516 | 210 compounds, 7% hits | shares compounds with TbHK1 inh;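 active means at least 50% inhibition in the glucose-6-phosphate dehydrogenase coupled counterscreen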
TbHK1 rescreen – T. brucei hexokinase 1 inhibition, rescreen | shares compounds with TbHK1 inh | recombinant TbHK1, G6PDH-coupled NADH A340 absorbance | inhibition, % at 10 µM | 210 compounds, 10% hits | AID 2560;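 active means inhibition of at least 50% in both of the two screening runs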;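 further: 0% and 100% set by the maximum and minimum signal control wells on each plate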
Active calls of the source: *; . = not tested or not shown. Most compounds without a hit are left out; they make up all but 2.3% or so of the library. Unless noted, no stated cut-off is given here; in the data, active means inhibition above about 17%; inactive means the rest.

SMILES | NPY-Y2 antag | TbHK1 inh | NPY-Y1 PAM-ag | Calpain2 inh | NPY Y1 blocker | NPY2 pot ag | others
Cc1ccc(C2=NC(C)(C)N3C2C3c2ccc([N+](=O)[O-])cc2)cc1 (centres undefined) | 2 | 28 | 12 | 2 | 2 | -1
NC(=O)c1ccc(N=Nc2c(O)[nH]c(=O)[nH]c2=O)cc1 | -1 | 0 | -21 | -12 | -3 | 8
COc1ccc(-n2c(O)c(C(C)=NCCN3CCNCC3)c(=O)[nH]c2=O)cc1 | -2 | 11 | 1 | -18 | -6 | -12
CCC(=NCc1ccc(F)cc1)c1c(O)n(C)c(=O)n(C)c1=O | 3 | 9 | 37* | -45 | 4 | 0 | NPY-Y1 pot conf=-22;NPY-Y2 counter=-13;NPY-Y1 ag=-24;NPY-Y2 ag=-9;CNGC inh 2=-16
COP(=O)(CC(=O)O)c1ccccc1 (centres undefined) | 0 | -4 | 26 | -32 | 2 | 6
Cc1ccc2c(c1)C1CN(C)CCC1N2C(=O)c1cn(-c2ccccc2)nc1-c1ccccc1 (centres undefined) | . | -3 | -36 | 2 | 70* | -18 | NPY1 antag conf=20;NPY-Y2 antag ct=25*
CCNC(=O)[C@H]1O[C@@H](n2cnc3c(N)ncnc32)[C@H](O)[C@@H]1O | . | . | -21 | -9 | 145* | -53 | NPY1 antag conf=118*;NPY-Y2 antag ct=105*
O=C(Nc1ccncc1)c1cccn(Cc2ccccc2)c1=O | . | -28 | 20 | -19 | -4 | 34* | NPY-Y2 pot conf=2;NPY-Y1 potentiator=-33;NPY-Y1 ag 2=-25;CNGC inhibitor=-15;NPY-Y2 ag 2=-10
O=C(NC(=O)N1CCC2(CC1)OCCO2)c1ccc(Cl)cc1 | . | -7 | 15 | 1 | 0 | 3
O=C(N=Nc1c(O)[nH]c(=O)[nH]c1=O)C1COc2cc3ccccc3cc2O1 (centres undefined) | . | -6 | -13 | -37 | 25* | -12 | NPY1 antag conf=9;NPY-Y2 antag ct=8
O=C(c1ccco1)c1cn(Cc2ccc(Cl)cc2)c2ccccc12 | 17 | -13 | -64 | 12 | 33* | -26 | NPY1 antag conf=20*;NPY-Y2 antag ct=15
CNCC(O)c1cccc(OC(=O)c2ccccc2C)c1 (centres undefined) | 9 | -1 | -30 | 3 | 22* | 7 | NPY1 antag conf=3;NPY-Y2 antag ct=6
CN1CCN(c2cccc3c2C(=O)c2ccccc2C3=O)CC1 | -2 | -4 | 23 | 26 | -5 | 33* | NPY-Y2 pot conf=29;NPY-Y1 potentiator=33;NPY-Y1 ag 2=18*;CNGC inhibitor=24*;NPY-Y2 ag 2=33*
COC(=O)[C@@H]1C[C@@]1(C)[C@@H](NP(=O)(c1ccccc1)c1ccccc1)c1ccccc1 | 17 | 3 | -14 | 0 | 30* | 0 | NPY1 antag conf=18;NPY-Y2 antag ct=10
C=CCNC(=S)Nc1ccc(OC(=O)Nc2ccc(Cl)c(Cl)c2)cc1 | . | 3 | 12 | 10 | . | 83* | NPY-Y2 pot conf=10;NPY-Y1 potentiator=7;NPY-Y1 ag 2=2;CNGC inhibitor=9;NPY-Y2 ag 2=10
CCOC(=O)C(O)(c1ccc(N(CC)S(=O)(=O)c2ccc(C)cc2)cc1)C(F)(F)F (centres undefined) | 12 | -5 | -39 | -10 | 12 | -34
Cc1nnc(SCc2nc3ccccc3c(=O)n2-c2ccccc2Cl)n1N | 0 | -1 | 7 | -31 | -4 | 8
c1ccc2cc(C3N4CCCN34)ccc2c1 (centres undefined) | . | 1 | 18 | -15 | 2 | 2
O=c1c2ccccc2[se]n1-c1ccccc1 | 2 | 91* | 14 | 19 | -2 | 22 | G6PDH counter=2;TbHK1 rescreen=90*
Cc1ccc2c(c1)C1CN(C)CCC1N2C(=O)c1cccnc1Cl (centres undefined) | . | -3 | 15 | -17 | . | -2
O=c1c2ccccc2nc(-c2ccccc2)n1-c1ccccc1 | . | -11 | -5 | 14 | . | -22
CN1CCN(c2ccccc2N)CC1 | 0 | -4 | 16 | -5 | 5 | -6
CCn1nc(-c2ccccc2)nc2c(=O)n(C)c(=O)nc1-2 | 4 | 69* | -16 | 50 | 2 | -5 | G6PDH counter=34;TbHK1 rescreen=38
O=c1[nH]c(=O)n(CCc2ccccc2)c(O)c1C=NC1CC1 | . | 4 | -7 | -14 | . | 73* | NPY-Y2 pot conf=-1;NPY-Y1 potentiator=0;NPY-Y1 ag 2=-3;CNGC inhibitor=3;NPY-Y2 ag 2=-3
CN(C)CCCN=Cc1c(O)n(CCc2ccccc2)c(=O)[nH]c1=O | 0 | -1 | 15 | 3 | 1 | 3
CCOC(=O)c1ccc2c(c1)n(Cc1ccccc1)c(C)[n+]2CC | . | -5 | -16 | -11 | -3 | 6
